How the values were obtained:
Acinetobacter baumannii [1] = assay: Potentiation of colistin-induced antimicrobial activity against colistin-resistant Acinetobacter baumannii 4106 assessed as fold reduction in colistin MIC at 60 uM after 18 hrs by broth microdilution assay; assay type: functional
Outline: (§1)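 Checkerboard-style resensitization following adapted CLSI broth microdilution. Bacteria were grown 4–6 h in CAMHB and subcultured to 5×10^5 CFU/mL. Adjuvant was added from DMSO stock and held constant while colistin was serially diluted in the dosed subculture. Plates were incubated stationary at 37°C for 18 h, then MICs were read. Fold reduction was taken relative to the colistin MIC without adjuvant.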

Klebsiella pneumoniae [2] = assay: Potentiation of colistin-induced antimicrobial activity against colistin-resistant Klebsiella pneumoniae B9 assessed as fold reduction in colistin MIC at 60 uM after 18 hrs by broth microdilution assay; assay type: functional; outline: as §1
Acinetobacter baumannii [3] = assay: Potentiation of colistin-induced antimicrobial activity against colistin-resistant Acinetobacter baumannii ATCC 17978 expressing mcr1 gene assessed as fold reduction in colistin MIC at 60 uM after 18 hrs by broth microdilution assay; assay type: functional; outline: as §1
Escherichia coli [4] = assay: Potentiation of colistin-induced antimicrobial activity against colistin-resistant Escherichia coli ATCC 25922 expressing mcr1 gene assessed as fold reduction in colistin MIC at 60 uM after 18 hrs by broth microdilution assay; assay type: functional; outline: as §1
Acinetobacter baumannii [5] = assay: Toxicity in Acinetobacter baumannii 4106 after 18 hrs by broth microdilution assay; assay type: organism-based; conditions: in vitro
Outline: (§2)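 Single-agent MIC per CLSI broth microdilution. Cells from a 4–6 h culture in cation-adjusted Mueller-Hinton broth adjusted to 5 ×10^5 CFU/mL. Compound (DMSO stock) added to 200 μM top concentration and twofold serially diluted six times, with an untreated control row. Plates sealed and incubated stationary at 37°C for 18 h before MIC read.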

Klebsiella pneumoniae [6] = assay: Toxicity in Klebsiella pneumoniae B9 after 18 hrs by broth microdilution assay; assay type: organism-based; outline: as §2
Acinetobacter baumannii [7] = assay: Toxicity in Acinetobacter baumannii ATCC 17978 expressing mcr1 gene after 18 hrs by broth microdilution assay; assay type: organism-based; outline: as §2
Escherichia coli [8] = assay: Toxicity in Escherichia coli ATCC 25922 after 18 hrs by broth microdilution assay; assay type: organism-based; conditions: in vitro; outline: as §2

Row | Structure (SMILES) | fold change (FC) (Acinetobacter baumannii [1]) | fold change (FC) (Klebsiella pneumoniae [2]) | fold change (FC) (Acinetobacter baumannii [3]) | fold change (FC) (Escherichia coli [4]) | MIC (Acinetobacter baumannii [5]) | MIC (Klebsiella pneumoniae [6]) | MIC (Acinetobacter baumannii [7]) | MIC (Escherichia coli [8])
1 | O=C(NCCc1c[nH]c2ccccc12)c1ccc(Br)c(Br)n1 | 8 | 128 | 0 | 0 |  |  |  | 
2 | O=C(NCCc1csc2ccccc12)c1cc(Br)c(Br)[nH]1 | 32 | 16 | 8 | 4 | > 200 µM | > 200 µM | > 200 µM | > 200 µM
3 | O=C(NCCc1c[nH]c2ccccc12)c1ccccn1 | 8 | 0 | 0 | 0 |  |  |  | 
4 | O=C(NC1Cc2ccccc2C1)c1cc(Br)c(Br)[nH]1 | 8 | 0 | 0 | 0 | > 200 µM | > 200 µM | > 200 µM | > 200 µM
5 | COc1ccc2[nH]cc(CCNC(=O)c3cc(Br)c(Br)[nH]3)c2c1 | 128 | 128 | 8 | 2 | > 200 µM | > 200 µM | > 200 µM | > 200 µM
6 | O=C(NCCc1c[nH]c2ccccc12)c1cc(Cl)c[nH]1 | 16 | 8 | 2 | 2 |  |  |  | 
7 | O=C(NCCc1c[nH]c2ccccc12)c1cc(Br)c[nH]1 | 64 | 128 | 16 | 2 |  |  |  | 
8 | CCCCn1c(C(=O)NCCc2c[nH]c3ccccc23)cc(Br)c1Br | 16 | 16 | 2 | 0 |  |  |  | 
9 | O=C(NCCc1c[nH]c2ccccc12)c1sccc1Br | 64 | 128 | 4 | 2 |  |  |  | 
10 | O=C(NCCc1c[nH]c2ccc(O)cc12)c1cc(Br)c(Br)[nH]1 | 4 | 8 | 4 | 4 | > 200 µM | > 200 µM | > 200 µM | > 200 µM
11 | O=C(NCCc1c[nH]c2ccccc12)c1ccc(Br)o1 | 16 | 64 | 2 | 0 |  |  |  | 
12 | Cn1cc(Br)cc1C(=O)NCCc1c[nH]c2ccccc12 | 32 | 4 | 4 | 2 |  |  |  | 
13 | O=C(NCCc1c[nH]c2ccccc12)c1cc(Br)c(Br)n1Cc1ccccc1 | 8 | 16 | 2 | 0 |  |  |  | 
14 | O=C(NCCc1c[nH]c2ccccc12)c1cccs1 | 8 | 0 | 0 | 0 |  |  |  | 
15 | Cn1c(C(=O)NCCc2c[nH]c3ccccc23)cc(Br)c1Br | 32 | 256 | 16 | 2 |  |  |  | 
16 | O=C(NCc1ccccc1)c1cc(Br)c(Br)[nH]1 | 2 | 2 | 0 | 0 | > 200 µM | > 200 µM | > 200 µM | > 200 µM
17 | O=C(NCCc1ccccn1)c1cc(Br)c(Br)[nH]1 | 0 | 2 | 0 | 0 | > 200 µM | > 200 µM | > 200 µM | > 200 µM
18 | Cn1cc(CCNC(=O)c2cc(Br)c(Br)[nH]2)c2ccccc21 | 4 | 0 | 0 | 0 | > 200 µM | > 200 µM | > 200 µM | > 200 µM
19 | O=C(NCCc1c[nH]c2ccccc12)c1cc(Br)c(Br)s1 | 32 | 512 | 16 | 2 |  |  |  | 
20 | O=C(NCCc1cn(Cc2ccccc2)c2ccccc12)c1cc(Br)c(Br)[nH]1 | 0 | 0 | 0 | 0 | > 200 µM | > 200 µM | > 200 µM | > 200 µM
21 | O=C(NCCc1c[nH]c2ccccc12)c1cncc(Br)c1 | 4 | 8 | 0 | 0 |  |  |  | 
22 | O=C(NCCc1c[nH]c2ccccc12)c1cc(Br)c(Br)o1 | 64 | 512 | 16 | 2 |  |  |  | 
23 | Cn1cccc1C(=O)NCCc1c[nH]c2ccccc12 | 2 | 0 | 0 | 0 |  |  |  | 
24 | O=C(NCCc1c[nH]c2ccccc12)c1ccc[nH]1 | 2 | 0 | 2 | 0 |  |  |  | 
25 | O=C(NCCc1c[nH]c2ccccc12)c1cc(Cl)c(Cl)[nH]1 | 256 | 1024 | 32 | 8 |  |  |  | 
26 | O=C(NCc1c[nH]c2ccccc12)c1cccc(Br)n1 | 32 | 32 | 0 | 0 |  |  |  | 
27 | O=C(NCc1c[nH]c2ccccc12)c1cc(I)c(I)[nH]1 | 0 | 0 | 0 | 0 |  |  |  | 
28 | O=C(NCCc1c[nH]cn1)c1cc(Br)c(Br)[nH]1 | 8 | 0 | 0 | 0 | > 200 µM | > 200 µM | > 200 µM | > 200 µM

— ChEMBL document CHEMBL4392827, “Tryptamine derivatives disarm colistin resistance in polymyxin-resistant gram-negative bacteria” (Bioorg Med Chem, 2019)
